30 compounds from ChEMBL document CHEMBL3272177, “Hypolipidemic alkoxybenzoic acids” (1976) can be followed below.

Common to all, as to set-up: scale not given: the % may be the effect or the level left
For test [1], the species on record is Rattus norvegicus. Put plainly: Reduction in sterol level in CFE rat […] at 0.025% of diet treated through diet for 6 days relative to control. The format is functional, Serum. Summed up:
(§1)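 Compound dissolved in methanol-chloroform (1:3 v/v), mixed into ground rat chow at 0.1, 0.05 or 0.025% (w/w), and solvent evaporated; controls received solvent-treated chow. Rats fed ad libitum with water for 6 days, then killed fed and bled. Serum sterols and triglycerides measured by autoanalyzer. Values given as percent of control, mean ± SE; significance by Student's t test.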

For test [2], the species on record is Rattus norvegicus. The test can be described thus: Reduction in triglyceride level in CFE rat […] in serum at 0.05% of diet treated through diet for 6 days relative to control. Type of test: functional. Summed up: as §1
Test [3] is filed under the species Rattus norvegicus. Put plainly: Reduction in triglyceride level in CFE rat […] in serum at 0.1% of diet treated through diet for 6 days relative to control. Type of test: functional. Summed up:
as §1

The species entered for test [4] is Rattus norvegicus. Put plainly: Reduction in sterol level in CFE rat […] in serum at 0.05% of diet treated through diet for 6 days relative to control. The format is functional. Summed up: as §1
The species named for test [5] is Rattus norvegicus. The test can be described thus: Reduction in triglyceride level in CFE rat […] at 0.025% of diet treated through diet for 6 days relative to control. Type of test: functional, Serum. Summed up: as §1
Test [6] is filed under the species Rattus norvegicus. Put plainly: Reduction in sterol level in CFE rat […] in serum at 0.1% of diet treated through diet for 6 days relative to control. Type of test: functional. The procedure, abridged: as §1
The species entered for test [7] is Rattus norvegicus. Put plainly: Reduction in sterol level in CFE rat […] in serum at 0.005% of diet treated through diet for 6 days relative to control. The format is functional.
Test [8] is filed under the species Rattus norvegicus. The test can be described thus: Reduction in triglyceride level in CFE rat […] in serum at 0.005% of diet treated through diet for 6 days relative to control. Type of test: functional.
Test [9] is filed under the species Rattus norvegicus. The test can be described thus: Reduction in triglyceride level in CFE rat […] in serum at 0.3% of diet treated through diet for 6 days relative to control. Type of test: functional.
Test [10] is filed under the species Rattus norvegicus. The test can be described thus: Reduction in sterol level in CFE rat […] in serum at 0.3% of diet treated through diet for 6 days relative to control. Type of test: functional.

Take `CCCCCCCCCCCCCCCCOc1ccc(C(=O)O)cc1`: the Activity in the test listed under Rattus norvegicus [1] stood at 89%; in the test filed under Rattus norvegicus [2], 62%; in the test filed under Rattus norvegicus [3], 46%; in the test filed under Rattus norvegicus [4], 83%; in the test filed under Rattus norvegicus [5] it was 58%; in the test listed under Rattus norvegicus [6], 74%.
Regarding `CC(C)CCCC(C)CCCC(C)CCOc1ccc(C(=O)O)cc1` (configuration not stated), the Activity in the test filed under Rattus norvegicus [1] came to 81%; in the test listed under Rattus norvegicus [2], 72%; in the test filed under Rattus norvegicus [3], 26%; in the test filed under Rattus norvegicus [4], 73%; in the test filed under Rattus norvegicus [5] it was 72%; in the test filed under Rattus norvegicus [6], 87%.
With `C=CCCCCCCCCCOc1ccc(C(=O)O)cc1`, the Activity in the test listed under Rattus norvegicus [1] is given as 100%; in the test listed under Rattus norvegicus [2] it was 81%; in the test listed under Rattus norvegicus [3], 60%; in the test listed under Rattus norvegicus [4], 99%; in the test filed under Rattus norvegicus [5], 82%; in the test listed under Rattus norvegicus [6] it was 86%.
As to `CC(C)=CCC/C(C)=C/CC/C(C)=C/COc1ccc(C(=O)O)cc1`, the Activity in the test filed under Rattus norvegicus [1] is 108%; in the test listed under Rattus norvegicus [2], 111%; in the test filed under Rattus norvegicus [3], 133%; in the test listed under Rattus norvegicus [4], 102%; in the test filed under Rattus norvegicus [5], 131%; in the test filed under Rattus norvegicus [6], 87%.
In the case of `O=C(O)c1ccc(OC2CCCCCCCCCCC2)cc1`, the Activity in the test listed under Rattus norvegicus [1] worked out at 87%; in the test listed under Rattus norvegicus [2], 81%; in the test listed under Rattus norvegicus [3], 87%; in the test listed under Rattus norvegicus [4], 94%; in the test listed under Rattus norvegicus [5], 97%; in the test listed under Rattus norvegicus [6], 86%.
As to `CCCCNC(=O)CCCCCCCCCCOc1ccc(C(=O)O)cc1`, the Activity in the test listed under Rattus norvegicus [1] is 99%; in the test listed under Rattus norvegicus [2], 87%; in the test filed under Rattus norvegicus [3], 85%; in the test filed under Rattus norvegicus [4], 96%; in the test listed under Rattus norvegicus [5], 93%; in the test listed under Rattus norvegicus [6] it was 88%.
`CC(C)CCCC(C)CCCC(C)CCCC(C)CCOc1ccc(C(=O)O)cc1` (configuration not stated): the Activity in the test filed under Rattus norvegicus [1] came out at 87%; in the test listed under Rattus norvegicus [2] it was 104%; in the test filed under Rattus norvegicus [3] it was 72%; in the test listed under Rattus norvegicus [4], 84%; in the test filed under Rattus norvegicus [5] it was 110%; in the test filed under Rattus norvegicus [6] it was 71%.
For the compound `O=C(O)c1ccc(OCC2CCCCCCCCCCC2)cc1`, the Activity in the test listed under Rattus norvegicus [1] stood at 104%; in the test listed under Rattus norvegicus [2], 130%; in the test listed under Rattus norvegicus [3] it was 160%; in the test filed under Rattus norvegicus [4], 105%; in the test filed under Rattus norvegicus [5], 123%; in the test filed under Rattus norvegicus [6] it was 101%.
Consider `CCCCCCCCCCCCCCC(C)Oc1ccc(C(=O)O)cc1` (configuration not stated), for which the Activity came out at 90% in the test listed under Rattus norvegicus [1]; 72% in the test filed under Rattus norvegicus [2]; 70% in the test filed under Rattus norvegicus [3]; 85% in the test listed under Rattus norvegicus [4]; 92% in the test filed under Rattus norvegicus [5]; 84% in the test filed under Rattus norvegicus [6].
For the compound `CCCCCCCCCCCCCC(CC)Oc1ccc(C(=O)O)cc1` (configuration not stated), the Activity in the test filed under Rattus norvegicus [1] worked out at 82%; in the test filed under Rattus norvegicus [2], 78%; in the test filed under Rattus norvegicus [3] it was 75%; in the test filed under Rattus norvegicus [4], 86%; in the test filed under Rattus norvegicus [5], 83%; in the test listed under Rattus norvegicus [6] it was 85%.
Consider `CCCCCCCCCCCCC(CCC)Oc1ccc(C(=O)O)cc1` (configuration not stated), for which the Activity in the test filed under Rattus norvegicus [1] was determined as 78%; in the test listed under Rattus norvegicus [2], 62%; in the test listed under Rattus norvegicus [3], 53%; in the test filed under Rattus norvegicus [4], 76%; in the test filed under Rattus norvegicus [5], 70%; in the test filed under Rattus norvegicus [6], 74%.
For the compound `O=C(O)c1ccc(OC2C3CC4CC(C3)CC2C4)cc1` (configuration not stated), the Activity is on record as 88% in the test listed under Rattus norvegicus [1]; 82% in the test listed under Rattus norvegicus [2]; 88% in the test filed under Rattus norvegicus [3]; 92% in the test filed under Rattus norvegicus [4]; 79% in the test listed under Rattus norvegicus [5]; 96% in the test listed under Rattus norvegicus [6].
`CCCCCCCCCCCC(C)(C)Oc1ccc(C(=O)O)cc1`: the Activity in the test listed under Rattus norvegicus [1] amounted to 90%; in the test listed under Rattus norvegicus [2] it was 80%; in the test listed under Rattus norvegicus [3], 63%; in the test listed under Rattus norvegicus [4], 88%; in the test listed under Rattus norvegicus [5], 74%; in the test listed under Rattus norvegicus [6], 83%.
Regarding `CCCCCCCCCCCCC(C)(C)Oc1ccc(C(=O)O)cc1`, the Activity was determined as 100% in the test filed under Rattus norvegicus [1]; 79% in the test filed under Rattus norvegicus [2]; 87% in the test listed under Rattus norvegicus [3]; 90% in the test filed under Rattus norvegicus [4]; 77% in the test filed under Rattus norvegicus [5]; 97% in the test filed under Rattus norvegicus [6].
`CCCCCCCCCCCCCC(C)(C)Oc1ccc(C(=O)O)cc1`: the Activity in the test filed under Rattus norvegicus [1] stood at 92%; in the test listed under Rattus norvegicus [2] it was 105%; in the test filed under Rattus norvegicus [3] it was 83%; in the test filed under Rattus norvegicus [4] it was 120%; in the test listed under Rattus norvegicus [5], 127%; in the test filed under Rattus norvegicus [6], 100%.
Regarding `CCCCCCCCCCCCCCCC(C)(C)Oc1ccc(C(=O)O)cc1`, the Activity worked out at 101% in the test listed under Rattus norvegicus [1]; 111% in the test filed under Rattus norvegicus [2]; 100% in the test listed under Rattus norvegicus [3]; 112% in the test filed under Rattus norvegicus [4]; 103% in the test filed under Rattus norvegicus [5]; 96% in the test listed under Rattus norvegicus [6].
On to `O=C(O)c1ccc(OC23CC4CC(CC(C4)C2)C3)cc1`, for which the Activity was 90% in the test filed under Rattus norvegicus [1]; 89% in the test listed under Rattus norvegicus [2]; 85% in the test filed under Rattus norvegicus [3]; 87% in the test filed under Rattus norvegicus [4]; 85% in the test filed under Rattus norvegicus [5]; 88% in the test filed under Rattus norvegicus [6].
Take `CCCCCCCCC/C=C/CCCOc1ccc(C(=O)O)cc1`: the Activity in the test listed under Rattus norvegicus [1] was 87%; in the test listed under Rattus norvegicus [2] it was 89%; in the test listed under Rattus norvegicus [3], 87%; in the test listed under Rattus norvegicus [4] it was 73%; in the test filed under Rattus norvegicus [5] it was 89%; in the test listed under Rattus norvegicus [6], 77%.
As to `CCCCCCCCCC/C=C/CCCOc1ccc(C(=O)O)cc1`, the Activity is 92% in the test filed under Rattus norvegicus [1]; 76% in the test filed under Rattus norvegicus [2]; 92% in the test listed under Rattus norvegicus [3]; 92% in the test filed under Rattus norvegicus [4]; 72% in the test filed under Rattus norvegicus [5]; 79% in the test filed under Rattus norvegicus [6].
Turning to `CCCCCCCCCCC/C=C/CCCOc1ccc(C(=O)O)cc1`, the Activity amounted to 75% in the test listed under Rattus norvegicus [1]; 76% in the test filed under Rattus norvegicus [2]; 59% in the test listed under Rattus norvegicus [3]; 67% in the test listed under Rattus norvegicus [4]; 76% in the test listed under Rattus norvegicus [5]; 69% in the test filed under Rattus norvegicus [6].
Turning to `CCCCCCCCCCCCC/C=C\COc1ccc(C(=O)O)cc1`, the Activity came out at 95% in the test filed under Rattus norvegicus [1]; 79% in the test filed under Rattus norvegicus [2]; 60% in the test listed under Rattus norvegicus [3]; 87% in the test filed under Rattus norvegicus [4]; 88% in the test listed under Rattus norvegicus [5]; 90% in the test filed under Rattus norvegicus [6].
Take `CCCCCCCCCCCCC/C=C/COc1ccc(C(=O)O)cc1`: the Activity is on record as 106% in the test filed under Rattus norvegicus [1]; 57% in the test listed under Rattus norvegicus [2]; 46% in the test listed under Rattus norvegicus [3]; 85% in the test filed under Rattus norvegicus [4]; 45% in the test filed under Rattus norvegicus [5]; 81% in the test listed under Rattus norvegicus [6].
For `CCCCCCCCCCCCCC#CCOc1ccc(C(=O)O)cc1`, the Activity is recorded as 98% in the test listed under Rattus norvegicus [1]; 65% in the test filed under Rattus norvegicus [2]; 75% in the test filed under Rattus norvegicus [3]; 88% in the test filed under Rattus norvegicus [4]; 96% in the test listed under Rattus norvegicus [5]; 82% in the test listed under Rattus norvegicus [6].
On to `C=CCCCCCCCC/C=C/CCCOc1ccc(C(=O)O)cc1`, for which the Activity in the test listed under Rattus norvegicus [1] was 92%; in the test listed under Rattus norvegicus [2], 96%; in the test filed under Rattus norvegicus [3] it was 83%; in the test filed under Rattus norvegicus [4], 87%; in the test listed under Rattus norvegicus [5] it was 83%; in the test listed under Rattus norvegicus [6], 74%.
Turning to `CCCCCCCCCCCC1OC1CCCOc1ccc(C(=O)O)cc1` (configuration not stated), the Activity in the test listed under Rattus norvegicus [1] is listed as 90%; in the test filed under Rattus norvegicus [2] it was 52%; in the test filed under Rattus norvegicus [3], 55%; in the test listed under Rattus norvegicus [4] it was 85%; in the test listed under Rattus norvegicus [5] it was 74%; in the test listed under Rattus norvegicus [6], 85%.
Consider `O=C(O)c1ccc(OC(=O)C2C3CC4CC(C3)CC2C4)cc1` (configuration not stated), for which the Activity was determined as 93% in the test listed under Rattus norvegicus [1]; 101% in the test listed under Rattus norvegicus [2]; 113% in the test listed under Rattus norvegicus [3]; 99% in the test filed under Rattus norvegicus [4]; 90% in the test filed under Rattus norvegicus [5]; 92% in the test filed under Rattus norvegicus [6].
Consider `O=C(O)c1ccc(OCCCCCCCCCCCCCCCOc2ccc(C(=O)O)cc2)cc1`, for which the Activity in the test listed under Rattus norvegicus [1] is listed as 97%; in the test listed under Rattus norvegicus [2], 77%; in the test filed under Rattus norvegicus [3] it was 51%; in the test listed under Rattus norvegicus [4] it was 103%; in the test listed under Rattus norvegicus [5], 64%; in the test filed under Rattus norvegicus [6], 94%.
`CCCCCCCCCCCC(=O)CCOc1ccc(C(=O)O)cc1`: the Activity in the test listed under Rattus norvegicus [1] was determined as 89%; in the test filed under Rattus norvegicus [2], 75%; in the test listed under Rattus norvegicus [3], 74%; in the test filed under Rattus norvegicus [4], 89%; in the test filed under Rattus norvegicus [5], 84%; in the test listed under Rattus norvegicus [6] it was 92%.
For `FC(F)(F)c1ccc(-c2ccc(OCCN3CCCC3)cc2)cc1` [BOXIDINE], the Activity in the test filed under Rattus norvegicus [7] is listed as 60%; in the test listed under Rattus norvegicus [8], 55%.
As to `CCOC(=O)C(C)(C)Oc1ccc(Cl)cc1` [CLOFIBRATE], the Activity was determined as 42% in the test filed under Rattus norvegicus [9] and 81% in the test listed under Rattus norvegicus [10].
